# Assay results taken from PubChem BioAssay AID623986 (Vanderbilt High Throughput Screening Facility, 2012).
# The source made the active and inactive calls. No rule for the calls is given here.
# Target: Potassium voltage-gated channel subfamily KQT member 4 (Homo sapiens) (UniProt P56696)
# Assay: KCNQ4 potassium channel activity – cell-based, human, thallium flux, concentration-response, selectivity assay for GIRK activator project, dose response (AID 623986)
# Settings: T-REx-293 hKv7.4, thallium flux FluoZin-2 fluorescence; series mostly up to 100 µM
# Summary of the method: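 material = T-REx-293 cells stably expressing human Kv7.4 potassium channel | read-out basis = baseline-corrected slope, % of vehicle | control set = XE-991-blocked wells as baseline, vehicle wells as reference | repeats = triplicate wells, four-parameter logistic concentration-response fits | measured by = FluoZin-2 thallium flux fluorescence | incubation = 4 min compound pretreatment before thallium stimulus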
# Chain of Potassium voltage-gated channel subfamily KQT member 4 (Homo sapiens) (P56696 whole entry, looked up): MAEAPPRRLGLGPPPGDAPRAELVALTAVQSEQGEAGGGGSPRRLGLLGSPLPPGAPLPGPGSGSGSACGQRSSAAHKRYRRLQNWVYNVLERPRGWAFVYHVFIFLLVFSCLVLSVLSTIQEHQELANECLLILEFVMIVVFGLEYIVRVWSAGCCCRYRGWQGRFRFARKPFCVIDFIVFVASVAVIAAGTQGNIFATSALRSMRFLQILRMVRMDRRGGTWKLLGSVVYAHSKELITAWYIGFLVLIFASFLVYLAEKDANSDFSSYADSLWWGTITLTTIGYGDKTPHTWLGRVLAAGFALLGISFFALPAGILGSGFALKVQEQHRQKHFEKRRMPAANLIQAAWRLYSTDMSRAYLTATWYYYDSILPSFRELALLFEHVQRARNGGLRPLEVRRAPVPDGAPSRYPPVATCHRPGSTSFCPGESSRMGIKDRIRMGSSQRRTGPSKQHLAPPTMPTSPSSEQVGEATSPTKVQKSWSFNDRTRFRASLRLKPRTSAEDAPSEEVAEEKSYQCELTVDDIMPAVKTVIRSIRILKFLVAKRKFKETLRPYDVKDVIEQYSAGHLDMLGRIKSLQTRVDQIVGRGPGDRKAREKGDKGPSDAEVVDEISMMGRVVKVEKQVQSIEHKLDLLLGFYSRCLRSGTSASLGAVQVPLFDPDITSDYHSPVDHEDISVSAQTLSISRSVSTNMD
compound,measurement,value
Cc1cc(NC(=O)Nc2ccc(F)c(F)c2)n(-c2ccccc2)n1,outcome,inactive
